Data taken from ChEMBL document CHEMBL1765023, “Acetyl analogs of combretastatin A-4: synthesis and biological studies” (Bioorg Med Chem, 2011).
Values after ≈ are worked out from the molar mass of the structure shown.

Assays:
[1] = Induction of microtubule depolymerization in […] cells for 18 hrs by indirect immunofluorescence microscopic analysis; format: cell-based
Method in brief: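 Uses A-10 cells, a non-transformed line that arrests in interphase under microtubule-targeting agents. Cells were treated for 18 h and interphase microtubules were visualized by indirect immunofluorescence microscopy, with vehicle-treated controls. Depolymerization was screened at concentrations below 30 µM. For EC50, a range of concentrations was tested, and EC50 is the concentration causing 50% loss of cellular microtubules by microscopy.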

[2] = Ratio of EC50 for microtubule depolymerization in […] cells to IC50 for human MDA-MB-435 cells
[3] = Solubility of the compound in water by multiscreen solubility; format: physicochemical
Method in brief: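 Aqueous solubility was measured with a modified Multiscreen Solubility filter-plate protocol. The assay ceiling is 500 µM, and two independent experiments were run.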

B16 = test: Cytotoxicity against mouse B16 cells by MTT assay; format: functional, cell-based
L1210 = test: Cytotoxicity against mouse L1210 cells by MTT assay; format: functional, cell-based
Mus musculus [4] = test: Toxicity in DBA2 mouse assessed as change in platelet count at 75 mg/kg, ip QD administered on alternate days for 17 days measured on day 23 relative to control; format: organism-based; set-up: dose 75 mg/kg, route intraperitoneal; conditions: in vivo, 408 h
Method in brief: (§1)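 Healthy female DBA2 mice, 5–7 weeks old, five per group, received 75 mg/kg ip on days 1, 5, 9, 13 and 17. Vehicle was PET (PEG400/ethanol/Tween 80, 6:3:1), 5% glucose and DMSO, with final ethanol 15% and DMSO 10%. Controls received 100 µL vehicle. Body weight was measured every other day. At sacrifice on day 23, blood counts (hematocrit, WBC, granulocytes, platelets) and liver, kidney and spleen appearance and weight were assessed.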

Mus musculus [5] = test: Toxicity in DBA2 mouse assessed as change in body weight at 75 mg/kg, ip QD administered on alternate days for 17 days measured on day 23 relative to control; format: organism-based; set-up: dose 75 mg/kg, route intraperitoneal; conditions: in vivo, 408 h; method in brief: as §1
Mus musculus [6] = test: Toxicity in DBA2 mouse assessed as change in color, weight and size in liver at 75 mg/kg, ip QD administered on alternate days for 17 days measured on day 23 relative to control; format: organism-based; set-up: dose 75 mg/kg, route intraperitoneal; conditions: in vivo, 408 h; method in brief: as §1
Mus musculus [7] = test: Toxicity in DBA2 mouse assessed as change in color, weight and size in kidney at 75 mg/kg, ip QD administered on alternate days for 17 days measured on day 23 relative to control; format: organism-based; set-up: dose 75 mg/kg, route intraperitoneal; conditions: in vivo, 408 h; method in brief: as §1
Mus musculus [8] = test: Toxicity in DBA2 mouse assessed as change in color, weight and size in spleen at 75 mg/kg, ip QD administered on alternate days for 17 days measured on day 23 relative to control; format: organism-based; set-up: dose 75 mg/kg, route intraperitoneal; conditions: in vivo, 408 h; method in brief: as §1
Mus musculus [9] = test: Toxicity in DBA2 mouse assessed as change in hematocrit at 75 mg/kg, ip QD administered on alternate days for 17 days measured on day 23 relative to control; format: organism-based; set-up: dose 75 mg/kg, route intraperitoneal; conditions: in vivo, 408 h; method in brief: as §1
Mus musculus [10] = test: Toxicity in DBA2 mouse assessed as change in white blood count at 75 mg/kg, ip QD administered on alternate days for 17 days measured on day 23 relative to control; format: organism-based; set-up: dose 75 mg/kg, route intraperitoneal; conditions: in vivo, 408 h; method in brief: as §1
Mus musculus [11] = test: Toxicity in DBA2 mouse assessed as change in granulocyte count at 75 mg/kg, ip QD administered on alternate days for 17 days measured on day 23 relative to control; format: organism-based; set-up: dose 75 mg/kg, route intraperitoneal; conditions: in vivo, 408 h; method in brief: as §1

Row | Structure (SMILES) | IC50 (B16) [µM] | IC50 (L1210) [µM] | also measured
1 | COc1ccc(/C=C(/C(C)=O)c2cc(OC)c(OC)c(OC)c2)cc1 | 7.3 | 0.38 | EC50 [1]: 18.6 µM; Ratio [2]: 53; solubility [3]: 319 µM (≈ 109 µg/mL)
2 | COc1ccc(/C=C(/C(C)=O)c2cc(OC)c(OC)c(OC)c2)cc1[N+](=O)[O-] | 3.8 | 3.1 | –
3 | COc1cc(/C(=C\c2cccc(Br)c2)C(C)=O)cc(OC)c1OC | 39 | 35 | –
4 | COc1ccc(OC)c(/C=C(/C(C)=O)c2cc(OC)c(OC)c(OC)c2)c1 | 4 | 3.7 | –
5 | COc1cc(/C=C(/C(C)=O)c2cc(OC)c(OC)c(OC)c2)cc(OC)c1OC | 23 | 7.2 | –
6 | COc1cc(/C(=C\c2ccc(Cl)cc2)C(C)=O)cc(OC)c1OC | 7.4 | 5 | –
7 | COc1cc(/C(=C\c2ccc(C#N)cc2)C(C)=O)cc(OC)c1OC | 29 | 8 | –
8 | COc1ccccc1/C=C(/C(C)=O)c1cc(OC)c(OC)c(OC)c1 | 41 | 40 | –
9 | COc1cc(/C(=C\c2ccc(C)cc2)C(C)=O)cc(OC)c1OC | 2.9 | 0.36 | Activity (Mus musculus [4]): Non-toxic; EC50 [1]: 5.6 µM; Ratio [2]: 59; Activity (Mus musculus [5]): Non-toxic; Activity (Mus musculus [6]): Non-toxic; Activity (Mus musculus [7]): Non-toxic; Activity (Mus musculus [8]): Non-toxic; Activity (Mus musculus [9]): Non-toxic; Activity (Mus musculus [10]): Non-toxic; Activity (Mus musculus [11]): Non-toxic; solubility [3]: 443 µM (≈ 145 µg/mL)
10 | COc1cc(/C(=C\c2ccccc2)C(C)=O)cc(OC)c1OC | 25 | 5.4 | –
11 | COc1cc(/C(=C\c2ccc(F)cc2)C(C)=O)cc(OC)c1OC | 65 | 43 | –
12 | COc1cc(/C(=C\c2cccc([N+](=O)[O-])c2)C(C)=O)cc(OC)c1OC | 3.8 | 3.3 | –
13 | COc1cc(/C(=C\c2ccc(Br)cc2)C(C)=O)cc(OC)c1OC | 19 | 4 | –
14 | COc1ccc(/C=C(/C(C)=O)c2cc(OC)c(OC)c(OC)c2)cc1OC | 42 | 37 | –
15 | COc1cc(/C(=C\c2ccc(Cl)c(Cl)c2)C(C)=O)cc(OC)c1OC | 6.4 | 4 | –
16 | COc1ccc(/C=C(/C(C)=O)c2cc(OC)c(OC)c(OC)c2)cc1O[Si](C)(C)C(C)(C)C | 5.1 | 0.18 | –
17 | COc1cc(/C(=C\c2ccc([N+](=O)[O-])cc2)C(C)=O)cc(OC)c1OC | 18 | 18 | –
18 | COc1cccc(/C=C(/C(C)=O)c2cc(OC)c(OC)c(OC)c2)c1 | 31 | 39 | –
19 | COc1cc(OC)c(/C=C(/C(C)=O)c2cc(OC)c(OC)c(OC)c2)c(OC)c1 | > 100 | 3.7 | –
